From article PMC12399195 (Acta Pharmaceutica Sinica. B, 2025)
Where a chain is given by its changes, count along the chain named.

Columns and labels:
[1] = biological target: T1, Notum (Homo sapiens, UniProt Q6P988); assay: Notum inhibition assay, DO as fluorogenic substrate; format: biochemical
T1 sequence (Q6P988 20-496): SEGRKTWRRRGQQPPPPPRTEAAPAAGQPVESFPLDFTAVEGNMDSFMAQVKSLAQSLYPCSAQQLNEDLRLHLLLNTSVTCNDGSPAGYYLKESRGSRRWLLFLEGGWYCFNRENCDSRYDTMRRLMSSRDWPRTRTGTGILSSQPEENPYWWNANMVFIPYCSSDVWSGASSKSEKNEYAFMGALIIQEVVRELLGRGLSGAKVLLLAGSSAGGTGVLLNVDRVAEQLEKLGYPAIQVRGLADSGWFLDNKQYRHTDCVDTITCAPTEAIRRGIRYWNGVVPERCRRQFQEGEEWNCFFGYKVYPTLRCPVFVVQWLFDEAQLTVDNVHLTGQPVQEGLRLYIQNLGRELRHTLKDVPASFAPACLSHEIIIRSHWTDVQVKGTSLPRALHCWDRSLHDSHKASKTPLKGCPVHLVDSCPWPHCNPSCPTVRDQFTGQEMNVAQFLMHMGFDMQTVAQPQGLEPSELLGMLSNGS

[2] = biological target: T1, Notum; assay: Notum inhibition assay, OPTS as substrate; format: biochemical
[3] = tested on: healthy mice; assay: Toxicity test in healthy mice; format: in vivo, C57BL/6J mice; details: 200 mg/kg oral
[4] = tested on: MC3T3-E1 cells; assay: Cell viability; format: cell-based; details: for cytotoxicity towards MC3T3-E1 cells: 0–20 μmol/L, 96 h
[5] = tested on: MC3T3-E1 cells; assay: ALP staining, osteoblast differentiation in DXMS-challenged MC3T3-E1 cells; format: cell-based; details: 7 days
Procedure, shortened: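 MC3T3-E1 cells were kept in DMEM with 10% FBS and 1% penicillin–streptomycin at 37 °C under 5% CO₂. Cells were seeded at 2×10^3 cells/well and grown 24 h, then switched to inducible medium. DXMS and test compound were added together for seven days, with medium changed every two days. Cells were fixed 15 min in 4% paraformaldehyde at room temperature, PBS-washed, BCIP/NBT ALP-stained, imaged and quantified.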

[6] = biological target: T2, F268G Notum (Homo sapiens, UniProt Q6P988, F268G); assay: Inhibition of DO hydrolysis in F268G Notum mutant; format: biochemical
T2 sequence (Q6P988 20-496 F268G): T1 sequence (Q6P988 20-496) with F249G

[7] = tested on: MC3T3-E1 cells; assay: Alizarin red S staining, calcification in DXMS-challenged MC3T3-E1 cells; format: cell-based; details: DXMS-challenged (200 μmol/L) MC3T3-E1 cells, 21 days
[8] = tested on: Wnt/β-catenin signaling; format: cell-based; details: DXMS-challenged MC3T3-E1 cells, 7 days
[9] = Tissue distribution in mice after gavage; format: in vivo, C57BL/6J mice
Procedure, shortened: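 Twenty male C57BL/6J mice (6 weeks, 18–20 g) were randomised into four groups: control, 1 h, 2 h and 3 h. Test compound in 0.5% CMC-Na was given once by gavage. Mice were anaesthetised at 0, 1, 2 or 3 h, and blood and organs including femur were removed. Samples were centrifuged at 20,000 × g, 4 °C, 30 min, and compound concentration was determined by LC–MS/MS.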

[10] = tested on: DXMS-induced osteoporotic mice; assay: In vivo anti-osteoporosis test in DXMS-induced osteoporotic mice; design: species or system C57BL/6J mice; details: for effect on weight loss induced by DXMS: five weeks
Procedure, shortened: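 Male C57BL/6J mice (6 weeks) were held SPF at 25 ± 2 °C, 50 ± 10% humidity and 12 h/12 h light/dark, with 7 days acclimatisation. They were randomised into five groups. DXMS was given i.p. at 2.5 mg/kg, five times weekly for five weeks. Test compound was dosed orally daily; PTH1–34 was given i.p. After five weeks, serum, femurs and tibias were collected. Serum ALP, OT/BGT, OPG and Col-1A1 were measured by ELISA kits. Data are mean ± SD.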

[11] = cited from earlier work
[12] = tested on: CYPs; details: phase I metabolic systems, GSH trapping
[13] = IC50 (DO as probe), Notum-catalyzed DO hydrolysis
[14] = 5-MP 20 and 40 mg/kg oral daily, PTH 100 μg/kg/day i.p.
[15] = distal and mid-femur, vs DXMS-challenged mice
[16] = distal femur, DXMS-challenged mice

Question: Which results are given for `O=c1ccc2cc3ccoc3cc2o1` [Psoralen]?
Answer: IC50 [1, 13]: 108 ± 10.4 nM; IC50 [2]: 99.9 ± 10.8 nM; body weight ([3]; 14 consecutive days, mice): decreased significantly; death of mice ([3]; 14 consecutive days, mice): no death was observed; organ injury (H&E, pathological examination) ([3]; 14 consecutive days, mice): varying degrees of organ injury; organ coefficients of the heart, liver and kidney ([3]; 14 days, vs control): remarkably elevated; serum levels of ALP, CREA, UREA and TG ([3]; 14 days, vs control): elevate; serum levels of AST and ALT ([3]; 14 days, vs control): elevated; cytotoxicity towards MC3T3-E1 cells [4]: weak cytotoxicity; effect on ALP levels (osteoblast differentiation) [5]: relatively weak

Question: For `COc1c2occc2cc2ccc(=O)oc12` [8-Methoxypsoralen], which IC50 [1] is on record?
Answer: Its IC50 is 9450 ± 1380 nM.

Question: With `O=c1oc2cc(O)ccc2c2oc3cc(O)ccc3c12` [Coumestrol] as the molecule, how does the IC50 [1] read?
Answer: Its IC50 is 12800 ± 2440 nM.

Question: For `COc1c2ccoc2cc2oc(=O)ccc12` [5-MP, 5-methoxypsoralen], which Ki [1] is on record?
Answer: The Ki was 23.5 nM.

Question: And the IC50 [1, 13]?
Answer: The IC50 was 18.7 ± 2.08 nM.

Question: And the inhibition manner ([1]; inhibition kinetics, DO hydrolysis)?
Answer: Its inhibition manner is “competitive”.

Question: And the IC50 [2]?
Answer: The IC50 was 11.2 ± 0.6 nM.

Question: And the Ki [2]?
Answer: The Ki was 15.1 nM.

Question: What about the inhibition manner ([2]; inhibition kinetics, OPTS hydrolysis) of the same molecule?
Answer: The inhibition manner was “competitive”.

Question: What about the IC50 [6] of the same molecule?
Answer: The IC50 was 1210 nM.

Question: And the “organ injury (H&E, pathological examination)” value ([3]; 14 consecutive days, mice)?
Answer: Its value is “no organ injury was observed”.

Question: What about the overall mortality rate ([3]; 14 consecutive days, mice) of the same molecule?
Answer: The overall mortality rate was 0%.

Question: And the “serological indicators of organ injury (ALT, AST, CK, CREA)” value ([3]; 14 days, vs control)?
Answer: The value was “no significant difference”.

Question: And the “serum levels of TC and TG” value ([3]; 14 days, vs control)?
Answer: The value was “decreased”.

Question: And the spleen coefficient ([3]; 14 days, vs control)?
Answer: The spleen coefficient was “slight decline”.

Question: And the organ coefficient ([3]; 14 days, vs control, except spleen)?
Answer: The organ coefficient was “no significant difference”.

Question: What about the “cytotoxicity towards MC3T3-E1 cells” value [4] of the same molecule?
Answer: The value was “weak cytotoxicity”.

Question: What about the “effect on ALP levels (osteoblast differentiation)” value [5] of the same molecule?
Answer: The value was “dose-dependently mitigate the reduced ALP levels”.

Question: And the “effect on intracellular calcification (ARS staining)” value [7]?
Answer: Its value is “significantly reversed the intracellular calcium loss”.

Question: What about the “mRNA levels of Notum, GSK3β, β-catenin, OPN and RUNX2” value [8] of the same molecule?
Answer: The value was “significantly reversed the abnormal mRNA levels”.

Question: What about the concentration at 2 h ([9]; male, C57BL/6J, mouse, femur, po, 40 mg/kg) of the same molecule?
Answer: The concentration at 2 h was 8.3 nM.

Question: And the concentration at 3 h ([9]; male, C57BL/6J, mouse, plasma, po, 40 mg/kg)?
Answer: The concentration at 3 h was 44.6 nM.

Question: What about the tissue distribution ([9]; single oral dose 40 mg/kg, mice) of the same molecule?
Answer: Its tissue distribution is “high exposure in the plasma and the liver”.

Question: And the “effect on weight loss induced by DXMS” value [10, 14]?
Answer: The value was “neither PTH (positive control for osteoporosis) nor 5-MP (20 and 40 mg/kg) could significantly reverse the weight loss”.

Question: And the “serum levels of osteogenic markers (ALP, OT/BGT, OPG, Col-1A1)” value ([10]; 5-MP 20 and 40 mg/kg oral daily, PTH 100 μg/kg/day i.p., vs DXMS)?
Answer: The value was “substantially increased”.

Question: And the “bone volume fraction (BV/TV) and bone mineral density (BMD)” value [10, 15]?
Answer: The value was “significantly enhanced”.

Question: And the “trabecular and cortical bone thickness (micro-CT)” value [10, 15]?
Answer: Its value is “significantly improved”.

Question: What about the “immunofluorescence signals of Notum in cortical bone tissues” value [10, 16] of the same molecule?
Answer: Its value is “significantly decreased”.

Question: And the “immunofluorescence signals of Notum in marrow cavity” value [10, 16]?
Answer: The value was “hardly decrease”.

Question: And the “new bone formation (double labeling)” value ([10]; tibia, vs DXMS-challenged group)?
Answer: The value was “active new bone formation”.

Question: What about the “half-life (t1/2)” value [11] of the same molecule?
Answer: Its value is 4.21 h.

Question: And the “formation of reactive intermediates” value [12]?
Answer: The value was “did not detect reactive intermediates”.

Question: For `C[C@@H]1C[C@H]2[C@@H]3CCC4=CC(=O)C=C[C@]4(C)[C@@]3(F)[C@@H](O)C[C@]2(C)[C@@]1(O)C(=O)CO` [DXMS, dexamethasone, reference compound], which cells diminished ([4]; 200 μmol/L) is on record?
Answer: Its cells diminished is “approximately 50%”.

Question: Which IC50 [1, 13] does the source give for `O=c1ccc2ccc3occc3c2o1` [Isopsoralen] here?
Answer: Its IC50 is 72.7 ± 5.03 nM.

Question: And the IC50 [2]?
Answer: Its IC50 is 71.9 ± 11 nM.

Question: And the body weight ([3]; 14 consecutive days, mice)?
Answer: The body weight was “significantly decreased”.

Question: What about the death of mice ([3]; 14 consecutive days, mice) of the same molecule?
Answer: Its death of mice is “the mice began to die”.

Question: And the “organ injury (H&E, pathological examination)” value ([3]; 14 consecutive days, mice)?
Answer: The value was “varying degrees of organ injury”.

Question: What about the “organ coefficients of the heart, liver and kidney” value ([3]; 14 days, vs control) of the same molecule?
Answer: Its value is “remarkably elevated”.

Question: And the “serum levels of AST and ALT” value ([3]; 14 days, vs control)?
Answer: Its value is “elevated”.

Question: And the “serum levels of CK, UREA and TG” value ([3]; 14 days, vs control)?
Answer: The value was “decrease”.

Question: What about the “cytotoxicity towards MC3T3-E1 cells” value [4] of the same molecule?
Answer: Its value is “weak cytotoxicity”.

Question: And the “effect on ALP levels (osteoblast differentiation)” value [5]?
Answer: The value was “relatively weak”.

Question: What about the “formation of reactive intermediates” value [12] of the same molecule?
Answer: The value was “metabolically bioactivated by CYPs to generate reactive intermediates”.

Question: For “PTH: parathyroid hormone 1–34, positive drug for treating osteoporosis (SVSEIQLMHNLGKHLNSMERVEWLRKKLQDVHNF; Parathyroid hormone; UniProt P01270 32-65, looked up, fragment) [reference compound]”, which “effect on weight loss induced by DXMS” value [10, 14] is on record?
Answer: Its value is “neither PTH (positive control for osteoporosis) nor 5-MP (20 and 40 mg/kg) could significantly reverse the weight loss”.
